Ends that are not written are not given here.
Tests used:
BRD4 = test: Immunoblotting of BRD4 protein; assay type: cell-based; conditions: MCF7 cells, MZ1 1 μM, 24 h, compared with TAT-PiET-PROTAC 10 μM
[1] = system: c-Myc, N-myc, CCND1 expression in MCF7 cells; test: RT-qPCR and immunoblotting of BRD4/JMJD6 target genes, MCF7 cells; assay type: cell-based; conditions: 10 μM 6 h in cells; xenograft tumor samples; RT-qPCR
[2] = system: tamoxifen-resistant MCF7 cells; test: Cell proliferation and colony formation, tamoxifen-resistant MCF7; assay type: cell-based; conditions: peptide inhibitors 10 μM, tamoxifen 3 μM, cell proliferation and colony formation assay
Summary of the method: (§1)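 Resistant lines (MCF7 in DMEM; T47D in RPMI-1640; 10% FBS, 37 °C, 5% CO2) given peptide inhibitor 10 μM and tamoxifen 3 μM, alone or combined. Proliferation: 2 × 10^3 cells/well for the days indicated, then tetrazolium (CellTiter 96 Aqueous One) reagent for 1 h at 37 °C and absorbance at 490 nm. Colonies: 1 × 10^3 cells/well for 2 weeks, crystal violet stain dissolved in 10% acetic acid, read at 590 nm.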

[3] = system: c-Myc, N-myc, CCND1 expression in MDA-MB-231 cells; test: RT-qPCR and immunoblotting of BRD4/JMJD6 target genes, MDA-MB-231 cells; assay type: cell-based; conditions: 10 μM 6 h in cells; xenograft tumor samples; RT-qPCR
[4] = system: MDA-MB-231 cell-derived xenografts; test: MDA-MB-231 cell-derived xenograft mouse model; assay type: in vivo, BALB/c nude mice; conditions: tumor samples, 25 mg/kg ip every 2 days
Summary of the method: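 Female BALB/c nude mice (4–6 weeks) were implanted subcutaneously with 5 × 10^6 MDA-MB-231 cells in PBS and randomized at ~50 mm3. Peptide in normal saline was given at 25 mg/kg i.p. every 2 days. Tumours were analysed by RT-qPCR for c-Myc, N-myc and CCND1 (three biological repeats).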

[5] = system: tamoxifen-resistant T47D cells; test: Cell proliferation and colony formation, tamoxifen-resistant T47D; assay type: cell-based; conditions: peptide inhibitors 10 μM, tamoxifen 3 μM, cell proliferation and colony formation assay
Summary of the method: as §1

[6] = system: MCF7 cell-derived xenografts; test: MCF7 cell-derived xenograft mouse model; assay type: in vivo, BALB/c nude mice; conditions: tumor samples, 25 mg/kg ip every 2 days
Summary of the method: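 Female BALB/c nude mice (4–6 weeks) implanted subcutaneously with 5 × 10^6 MCF7 cells in PBS, with estrogen (E2, 10–2 M) brushed on every 2 days. Randomized at ~50 mm3 tumor volume. Test peptide was given in normal saline, 25 mg/kg i.p., every 2 days. Tumor lysates (Tris-HCl pH 7.4, NaCl, EDTA, 1% Triton X-100) were immunoblotted after 10% SDS-PAGE.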

| Compound | degradation of full-length BRD4 protein (BRD4) | mRNA levels of BRD4 or JMJD6, MCF7 (culture cells or xenografts) [1] | resensitization of tamoxifen-resistant MCF7 cells to tamoxifen [2] | mRNA levels of BRD4 or JMJD6, MDA-MB-231 (culture cells or xenografts) [3] | c-Myc, N-myc, and CCND1 mRNA and protein levels in MDA-MB-231 cell-derived xenografts [4] | sensitivity of tamoxifen-resistant T47D cells to tamoxifen [5] | c-Myc, N-myc, and CCND1 mRNA and protein levels in MCF7 cell-derived xenografts [6] | degradation of BRD4 and JMJD6 in MDA-MB-231 cell-derived xenografts ([4]; immunoblot) | degradation of BRD4 and JMJD6 in MCF7 cell-derived xenografts ([6]; immunoblot) |
| --- | --- | --- | --- | --- | --- | --- | --- | --- | --- |
| Cc1ncsc1-c1ccc(CNC(=O)[C@@H]2C[C@@H](O)CN2C(=O)[C@@H](NC(=O)COCCOCCOCCNC(=O)C[C@@H]2N=C(c3ccc(Cl)cc3)c3c(sc(C)c3C)-n3c(C)nnc32)C(C)(C)C)cc1 [MZ1] | induced the degradation of full-length BRD4 protein as effectively as TAT-PiET-PROTAC (10 μM) |  |  |  |  |  |  |  |  |
| YGRKKRRQRRRRNQKFKCGE [TAT-PiET] |  | did not affect | resensitized | did not affect | significant decrease | became sensitive to tamoxifen | significant decrease |  |  |
| TAT-PiET-PROTAC: PROTAC-modified TAT-PiET: VHL ligand peptide joined by AHX to the C-terminus (YGRKKRRQRRRRNQKFKCGE; not fully specified (C-terminus)) |  | did not affect | resensitized | did not affect | significant decrease | became sensitive to tamoxifen | significant decrease | induced the degradation of BRD4 and JMJD6 in xenografts | induced the degradation of BRD4 and JMJD6 in xenografts |

— PMC11056977 (Journal of Medicinal Chemistry, 2024)
